Results as given in ChEMBL document CHEMBL1268852, “Quercetin prevents unloading-derived disused muscle atrophy by attenuating the induction of ubiquitin ligases in tail-suspension mice” (J Nat Prod, 2010).
Activity calls are given as the source filed them. The calls are words filed in the database; no cut-off is given here.

Assays:
Type in all cases: functional, organism-based
Mus musculus [1] = experiment: […] of lipid peroxidation in gastrocnemius muscle of C57BL/6 mouse tail suspension model assessed as decrease of thiobarbituric acid-reactive substance level at 2.5 pmol administered in gastrocnemius muscle qd for 10 days by RT-PCR analysis
How it was run: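 Male C57BL/6 mice, 7 weeks old. Compound in 0.9% saline with 0.1% propylene glycol, 2.5 pmol/leg (50 µL) injected into one gastrocnemius and vehicle into the other, given every 24 h. Tail suspension began 24 h after the first dose and lasted 10 days; ground mice served as controls. Muscle taken 6 h after the day-10 dose. TBARS measured by fluorescence ([…]) against a tetraethoxypropane standard; n=4, two-way ANOVA.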

Mus musculus [2] = experiment: Reduction of gastrocnemius muscle weight loss in C57BL/6 mouse tail suspension model at 2.5 pmol administered in gastrocnemius muscle qd for 10 days relative to whole body weight
Mus musculus [3] = experiment: Reduction of atrogin-1 mRNA expression in gastrocnemius muscle of C57BL/6 mouse tail suspension model at 2.5 pmol administered in gastrocnemius muscle qd for 10 days by RT-PCR analysis
How it was run: (§1)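 Male C57BL/6 mice, 7 weeks old, injected intramuscularly in one gastrocnemius with 2.5 pmol/leg in saline/0.1% propylene glycol every 24 h; vehicle went into the contralateral leg. Tail suspension lasted 10 days and ground mice served as controls. Gastrocnemius taken 6 h after the last dose. mRNA measured by real-time PCR and given as % of the vehicle-ground level; mean ± SE, n=4.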

Mus musculus [4] = experiment: Reduction of MuRF-1 mRNA expression in gastrocnemius muscle of C57BL/6 mouse tail suspension model at 2.5 pmol administered in gastrocnemius muscle qd for 10 days by RT-PCR analysis; how it was run: as §1

With CC(=O)N[C@@H](CS)C(=O)O the Activity (Mus musculus [1]) was “Active” and the Activity (Mus musculus [2]) was “Active”.

In the case of O=c1c(O)c(-c2ccc(O)c(O)c2)oc2cc(O)cc(O)c12, the Activity (Mus musculus [3]) is reported as “Active”, the Activity (Mus musculus [4]) is reported as “Active” and the Activity (Mus musculus [1]) is reported as “Active”. For the same compound, the Activity (Mus musculus [2]) was “Active”.

In the case of O=c1cc(-c2ccccc2)oc2ccccc12, the Activity (Mus musculus [3]) is reported as “inactive”, the Activity (Mus musculus [4]) is reported as “inactive” and the Activity (Mus musculus [1]) is reported as “inactive”.
